The text below walks through data of ChEMBL document CHEMBL5325511, “Discovery of N-(4-(Aminomethyl)phenyl)-5-methylpyrimidin-2-amine Derivatives as Potent and Selective JAK2 Inhibitors” (ACS Med Chem Lett, 2023).

Broadly, the Tmax is the time at which the peak concentration occurs. A word on the IC50: it is the concentration that inhibits the measured activity by half.

Molecules are shown by their SMILES. Activity calls are given as the source filed them. No cut-off for these calls is given here.

Data set [1] in a line: Tmax in Sprague-Dawley rat at 5 mg/kg, po measured upto 24 hrs by LC-MS/MS analysis. The data set is classed as ADME, organism-based. The following applies: in vivo, po, 5 mg/kg, 24 h. In outline: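 Sprague–Dawley rats, n = 5 per group, dosed at 5 mg/kg as a solution in 2% ethanol and 1% Tween 80, pH 5.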
Data set [2] addresses Non-receptor tyrosine-protein kinase TYK2 (Homo sapiens, UniProt P29597). Put plainly: Inhibition of TYK2 (unknown origin) in presence of Mg/ATP mixture by [gamma p33]-ATP based radiometric assay.
Data set [3] addresses Tyrosine-protein kinase JAK2 (Homo sapiens, UniProt O60674). As to the kind of experiment: Inhibition of JAK2 (unknown origin) in presence of Mg/ATP mixture by [gamma p33]-ATP based radiometric assay. In outline: (§1)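 IC50 values determined by Eurofins Discovery.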
Data set [4] concerns BaF3. As to the kind of experiment: Inhibition of JAK2/STAT signaling pathway in mouse BaF3 cells harbouring JAK2 V617F mutant assessed as reduction in AKT phosphorylation at 10 to 1000 nM by Western blot analysis. The data set is classed as cell-based. The following applies: dose 10-1000 nM. The method in brief: (§2)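 Ba/F3 JAK2V617F cells treated with compound at increasing concentrations. Phosphorylation levels of JAK2, STAT3, STAT5 and AKT assessed by Western blot.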
On the technique in general: A western blot detects proteins with antibodies after separation by electrophoresis.

Data set [5] is described as follows: Half life in Sprague-Dawley rat at 5 mg/kg, po measured upto 24 hrs by LC-MS/MS analysis. The data set is classed as ADME, organism-based. The settings on record: in vivo, po, 5 mg/kg, 24 h. In outline:
(§3)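 Sprague–Dawley rats, n = 5, dosed at 5 mg/kg as a solution in 2% ethanol and 1% Tween 80, pH 5.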

Data set [6] addresses T1, Tyrosine-protein kinase JAK3 (Homo sapiens, UniProt P52333).
T1 sequence (P52333 whole entry): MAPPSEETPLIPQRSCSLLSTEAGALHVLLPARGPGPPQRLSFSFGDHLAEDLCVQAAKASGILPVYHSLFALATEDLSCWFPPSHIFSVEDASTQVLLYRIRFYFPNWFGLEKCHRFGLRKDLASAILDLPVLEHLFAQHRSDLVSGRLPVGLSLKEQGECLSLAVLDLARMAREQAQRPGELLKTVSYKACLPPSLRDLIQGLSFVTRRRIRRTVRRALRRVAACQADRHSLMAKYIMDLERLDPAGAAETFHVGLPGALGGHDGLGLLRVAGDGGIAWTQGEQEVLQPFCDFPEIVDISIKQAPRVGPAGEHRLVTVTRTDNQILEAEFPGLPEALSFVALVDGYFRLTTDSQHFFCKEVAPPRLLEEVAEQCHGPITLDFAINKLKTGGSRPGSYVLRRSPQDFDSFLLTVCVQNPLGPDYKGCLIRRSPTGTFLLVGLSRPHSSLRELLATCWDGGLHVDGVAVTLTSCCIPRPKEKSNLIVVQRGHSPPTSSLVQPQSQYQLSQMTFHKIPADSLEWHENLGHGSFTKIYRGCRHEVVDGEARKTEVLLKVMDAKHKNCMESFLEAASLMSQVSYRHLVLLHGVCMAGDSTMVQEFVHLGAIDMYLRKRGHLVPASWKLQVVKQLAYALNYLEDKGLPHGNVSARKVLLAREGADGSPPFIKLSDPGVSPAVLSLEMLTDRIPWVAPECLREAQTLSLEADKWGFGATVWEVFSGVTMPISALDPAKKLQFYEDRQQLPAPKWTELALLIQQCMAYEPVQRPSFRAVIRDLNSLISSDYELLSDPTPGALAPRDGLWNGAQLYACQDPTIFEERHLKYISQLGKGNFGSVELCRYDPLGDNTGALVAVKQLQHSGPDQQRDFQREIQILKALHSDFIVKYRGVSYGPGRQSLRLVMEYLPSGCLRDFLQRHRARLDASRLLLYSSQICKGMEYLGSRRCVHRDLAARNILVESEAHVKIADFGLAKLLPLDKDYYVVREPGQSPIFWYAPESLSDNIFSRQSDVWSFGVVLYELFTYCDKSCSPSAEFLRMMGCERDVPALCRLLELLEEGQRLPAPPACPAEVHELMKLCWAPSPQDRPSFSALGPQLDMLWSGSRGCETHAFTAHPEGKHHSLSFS
Put plainly: Inhibition of JAK3 (unknown origin) in presence of Mg/ATP mixture by [gamma p33]-ATP based radiometric assay.

Data set [7] has as its system BaF3. As to the kind of experiment: Inhibition of JAK2/STAT signaling pathway in mouse BaF3 cells harbouring JAK2 V617F mutant assessed as reduction in STAT3 phosphorylation by Western blot analysis. The data set is classed as cell-based. The settings on record: dose 10-1000 nM. In outline: as §2
The target in data set [8] is Tyrosine-protein kinase JAK1 (Homo sapiens, UniProt P23458). As to the kind of experiment: Inhibition of JAK1 (unknown origin) in presence of Mg/ATP mixture by [gamma p33]-ATP based radiometric assay. The method in brief:
as §1

A short description of data set [9]: AUC(0 to t) in Sprague-Dawley rat at 5 mg/kg, po measured upto 24 hrs by LC-MS/MS analysis. The data set is classed as ADME, organism-based. On the set-up: time < 24 hrs, dose 5 mg/kg, route po. The settings on record: in vivo. The method in brief:
as §3

The target of data set [10] is Tyrosine-protein kinase Lck (Homo sapiens) (UniProt P06239). As to the kind of experiment: Inhibition of LCK (unknown origin). The method in brief: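 Kinase panel profiling (KinaseProfile, run by an outside contractor). The inhibitor was tested at 1 μM in duplicate against DMSO control. The value is % control, the percentage of kinase activity remaining.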
Sequence of Tyrosine-protein kinase Lck (Homo sapiens) (P06239 2-509 limits assumed): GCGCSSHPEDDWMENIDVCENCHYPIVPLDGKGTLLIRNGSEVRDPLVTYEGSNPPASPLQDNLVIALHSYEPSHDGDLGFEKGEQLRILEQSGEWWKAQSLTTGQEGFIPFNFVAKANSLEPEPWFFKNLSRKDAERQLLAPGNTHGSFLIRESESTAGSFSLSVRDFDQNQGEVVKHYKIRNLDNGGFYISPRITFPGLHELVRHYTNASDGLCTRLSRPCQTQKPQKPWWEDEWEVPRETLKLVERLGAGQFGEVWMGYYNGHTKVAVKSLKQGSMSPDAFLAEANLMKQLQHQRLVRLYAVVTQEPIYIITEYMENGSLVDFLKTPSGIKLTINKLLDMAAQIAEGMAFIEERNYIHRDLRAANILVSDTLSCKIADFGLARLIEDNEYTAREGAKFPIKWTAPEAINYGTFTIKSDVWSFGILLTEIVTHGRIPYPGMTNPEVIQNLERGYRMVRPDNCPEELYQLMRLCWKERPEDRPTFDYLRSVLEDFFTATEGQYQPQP
The test system of data set [11] is BaF3. As to the kind of experiment: Inhibition of JAK2/STAT signaling pathway in mouse BaF3 cells harbouring JAK2 V617F mutant assessed as reduction in STAT5 phosphorylation by Western blot analysis. The data set is classed as cell-based. The settings on record: dose 10-1000 nM. The method in brief: as §2

Sequence of Tyrosine-protein kinase JAK2 (O60674 whole entry): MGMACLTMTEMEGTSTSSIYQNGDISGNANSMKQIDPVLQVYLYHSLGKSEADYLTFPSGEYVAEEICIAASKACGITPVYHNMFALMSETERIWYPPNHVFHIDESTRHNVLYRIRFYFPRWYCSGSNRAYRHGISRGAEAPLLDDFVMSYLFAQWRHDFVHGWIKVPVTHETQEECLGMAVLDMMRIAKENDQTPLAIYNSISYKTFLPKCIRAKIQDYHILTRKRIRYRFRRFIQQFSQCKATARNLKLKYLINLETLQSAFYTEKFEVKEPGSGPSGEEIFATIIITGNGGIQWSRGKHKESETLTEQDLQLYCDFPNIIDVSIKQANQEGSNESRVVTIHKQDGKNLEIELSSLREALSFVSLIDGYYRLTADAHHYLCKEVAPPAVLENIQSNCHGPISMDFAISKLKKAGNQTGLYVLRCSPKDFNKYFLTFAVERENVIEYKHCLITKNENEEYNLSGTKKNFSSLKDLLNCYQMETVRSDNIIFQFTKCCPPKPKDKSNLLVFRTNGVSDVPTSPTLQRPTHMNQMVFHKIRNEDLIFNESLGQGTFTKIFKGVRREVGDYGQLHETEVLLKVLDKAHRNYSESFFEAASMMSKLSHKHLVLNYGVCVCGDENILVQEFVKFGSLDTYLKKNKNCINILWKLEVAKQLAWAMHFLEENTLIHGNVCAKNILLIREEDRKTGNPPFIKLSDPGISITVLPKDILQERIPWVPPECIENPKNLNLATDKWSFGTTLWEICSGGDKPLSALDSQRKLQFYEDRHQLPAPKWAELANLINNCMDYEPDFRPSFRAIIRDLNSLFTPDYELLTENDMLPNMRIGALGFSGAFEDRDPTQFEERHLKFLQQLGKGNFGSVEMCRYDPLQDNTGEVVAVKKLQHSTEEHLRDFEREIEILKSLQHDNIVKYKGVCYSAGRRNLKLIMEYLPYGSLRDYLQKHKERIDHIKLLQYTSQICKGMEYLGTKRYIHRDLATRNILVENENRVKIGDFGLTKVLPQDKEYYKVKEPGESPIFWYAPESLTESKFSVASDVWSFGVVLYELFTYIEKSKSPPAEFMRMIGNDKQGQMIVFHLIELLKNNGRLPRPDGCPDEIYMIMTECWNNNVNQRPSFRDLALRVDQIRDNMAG
Sequence of Tyrosine-protein kinase JAK1 (P23458 whole entry): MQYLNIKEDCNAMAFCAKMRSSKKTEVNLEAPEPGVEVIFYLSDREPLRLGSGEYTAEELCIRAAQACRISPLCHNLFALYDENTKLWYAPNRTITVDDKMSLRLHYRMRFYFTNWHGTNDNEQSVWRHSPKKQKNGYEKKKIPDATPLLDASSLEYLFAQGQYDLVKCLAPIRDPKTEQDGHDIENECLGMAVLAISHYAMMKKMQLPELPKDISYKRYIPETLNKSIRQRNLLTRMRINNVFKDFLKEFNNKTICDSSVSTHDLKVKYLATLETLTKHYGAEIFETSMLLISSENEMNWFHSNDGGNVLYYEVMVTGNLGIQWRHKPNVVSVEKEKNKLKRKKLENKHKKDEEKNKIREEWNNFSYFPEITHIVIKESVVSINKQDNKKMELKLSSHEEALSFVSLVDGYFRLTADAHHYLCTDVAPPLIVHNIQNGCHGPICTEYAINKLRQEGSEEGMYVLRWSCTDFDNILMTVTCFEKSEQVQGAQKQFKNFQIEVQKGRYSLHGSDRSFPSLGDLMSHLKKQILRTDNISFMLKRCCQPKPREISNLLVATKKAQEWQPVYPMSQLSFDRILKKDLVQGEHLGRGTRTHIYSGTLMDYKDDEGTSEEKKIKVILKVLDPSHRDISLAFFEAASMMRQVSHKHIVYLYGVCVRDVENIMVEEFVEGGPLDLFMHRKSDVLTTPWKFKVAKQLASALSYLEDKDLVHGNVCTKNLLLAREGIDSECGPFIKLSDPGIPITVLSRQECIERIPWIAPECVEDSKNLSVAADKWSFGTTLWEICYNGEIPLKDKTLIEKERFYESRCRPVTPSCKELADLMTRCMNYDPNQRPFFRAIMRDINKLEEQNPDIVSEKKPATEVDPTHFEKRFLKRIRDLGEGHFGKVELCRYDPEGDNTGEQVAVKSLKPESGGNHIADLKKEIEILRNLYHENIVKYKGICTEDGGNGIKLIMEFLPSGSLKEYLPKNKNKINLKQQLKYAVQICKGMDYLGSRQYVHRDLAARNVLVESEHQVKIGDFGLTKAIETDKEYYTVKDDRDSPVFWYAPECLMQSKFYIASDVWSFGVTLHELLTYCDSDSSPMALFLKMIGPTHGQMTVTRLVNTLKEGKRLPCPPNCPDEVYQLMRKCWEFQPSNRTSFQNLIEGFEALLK
Sequence of Non-receptor tyrosine-protein kinase TYK2 (P29597 whole entry): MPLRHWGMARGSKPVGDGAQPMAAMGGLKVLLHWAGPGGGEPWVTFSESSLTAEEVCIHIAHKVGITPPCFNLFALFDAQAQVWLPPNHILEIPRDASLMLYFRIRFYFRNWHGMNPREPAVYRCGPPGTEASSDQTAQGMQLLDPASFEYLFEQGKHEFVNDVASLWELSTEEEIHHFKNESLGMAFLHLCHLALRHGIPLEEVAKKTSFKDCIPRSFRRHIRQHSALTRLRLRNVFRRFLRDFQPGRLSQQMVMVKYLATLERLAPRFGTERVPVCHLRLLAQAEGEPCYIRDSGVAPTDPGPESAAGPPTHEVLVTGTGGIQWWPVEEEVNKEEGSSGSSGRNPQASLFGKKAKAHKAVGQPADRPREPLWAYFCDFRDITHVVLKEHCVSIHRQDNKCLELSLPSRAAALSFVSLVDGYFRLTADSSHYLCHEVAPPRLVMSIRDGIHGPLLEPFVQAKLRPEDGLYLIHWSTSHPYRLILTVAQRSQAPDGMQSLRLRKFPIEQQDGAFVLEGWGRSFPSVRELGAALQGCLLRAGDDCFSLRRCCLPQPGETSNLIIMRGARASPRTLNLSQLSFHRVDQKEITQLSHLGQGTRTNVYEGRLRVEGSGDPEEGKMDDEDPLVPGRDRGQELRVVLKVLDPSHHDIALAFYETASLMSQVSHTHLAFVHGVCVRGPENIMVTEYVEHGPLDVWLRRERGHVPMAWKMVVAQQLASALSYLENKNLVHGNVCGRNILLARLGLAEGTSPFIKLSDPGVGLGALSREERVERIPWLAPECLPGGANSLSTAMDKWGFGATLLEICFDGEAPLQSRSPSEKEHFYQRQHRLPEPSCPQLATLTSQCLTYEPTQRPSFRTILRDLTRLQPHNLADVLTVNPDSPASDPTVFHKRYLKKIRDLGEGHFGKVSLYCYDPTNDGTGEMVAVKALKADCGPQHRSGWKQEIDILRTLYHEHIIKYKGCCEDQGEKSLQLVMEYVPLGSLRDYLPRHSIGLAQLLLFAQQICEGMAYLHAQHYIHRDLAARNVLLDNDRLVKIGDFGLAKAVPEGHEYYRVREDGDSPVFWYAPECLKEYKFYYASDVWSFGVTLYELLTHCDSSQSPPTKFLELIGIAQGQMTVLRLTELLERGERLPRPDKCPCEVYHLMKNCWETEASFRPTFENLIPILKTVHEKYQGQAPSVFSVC

Turning to `C=CS(=O)(=O)NCc1ccc(Nc2ncc(C)c(-c3cnn(C(C)C)c3)n2)cc1`, in [1], the Tmax stood at 1.4 h. Besides, the half-maximal inhibitory concentration (IC50) was determined as 206 nM in [2], 5 nM in data set [3], 273 nM in [6] and 193 nM in data set [8]. Also, the inhibition entry (with BaF3 [4]; in data set [10]) was “Active” throughout. In addition, the t1/2 in data set [5] was determined as 5.2 h. The inhibition result with BaF3 [7] and in the data set with BaF3 [11] was “Dose-Dependent Effect” throughout. In addition, the AUCt in data set [9] is 3517.9 ng·h/mL.
